Assay results reported in ChEMBL document CHEMBL3407378, “Design, synthesis and biological evaluation of novel 7-alkylamino substituted benzo[a]phenazin derivatives as dual topoisomerase I/II inhibitors” (Eur J Med Chem, 2015).
pIC50: −log10 of the molar value. The source made the active and inactive calls. No cut-off for these calls is given here.

Assays:
[1] = target: DNA topoisomerase 2-alpha (Homo sapiens) (UniProt P11388); assay: Inhibition of human Topo 2-mediated relaxation of supercoiled pBR322 plasmid at 25 uM after 30 mins by agarose gel electrophoresis
[2] = Cytotoxicity against human HL60 cells after 48 hrs by MTT assay; type: functional, cell-based; conditions: HL-60, 48 h
Outline: (§1)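 Cells seeded 1 × 10^4 per well and incubated overnight, then given compound at 0–50 µM for 48 h. MTT added (20 µL of 5 mg/mL stock) for 4 h at 37 °C; formazan dissolved in DMSO, absorbance read at 570 nm. Triplicates; IC50 from mean OD versus concentration curves.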

K562 = assay: Cytotoxicity against human K562 cells after 48 hrs by MTT assay; type: functional, cell-based; conditions: K562, 48 h; outline: as §1
HeLa = assay: Cytotoxicity against human HeLa cells after 48 hrs by MTT assay; type: functional, cell-based; outline: as §1
A549 = assay: Cytotoxicity against human A549 cells after 48 hrs by MTT assay; type: functional, cell-based; conditions: A549, 48 h; outline: as §1
[3] = target: DNA topoisomerase 2-alpha (Homo sapiens) (UniProt P11388); assay: Inhibition of human Topo 2 ATPase domain expressed in yeast BCY123 strain at 25 uM after 1 hr by nonisotopic malachite green assay
Outline: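 Human Topo II ATPase domain overexpressed in yeast BCY123 and purified. Assay buffer: 100 mM Tris-HCl pH 7.4, 20 mM KCl, 6 mM MgCl2. Reaction of 25 µL with compound, started with 1 mM ATP, 1 h at 37 °C. Phosphate detected with malachite green at OD620. No-enzyme background set as 100% inhibition and enzyme-only as 0%.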

[4] = target: DNA topoisomerase 2-alpha (Homo sapiens) (UniProt P11388); assay: Competitive inhibition of human Topo 2 ATPase domain expressed in yeast BCY123 strain after 1 hr by Lineweaver-Burk plot method
Outline: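 Human Topo II ATPase domain expressed in yeast BCY123 and purified. Assay buffer: 100 mM Tris-HCl pH 7.4, 20 mM KCl, 6 mM MgCl2. ATP at 250, 500, 800, 1,000 and 2000 µM at each fixed compound level (0, 5, 25, 50, 100 µM), 1 h at 37 °C. Phosphate read by malachite green at 620 nm.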

[5] = target: T1, DNA topoisomerase 1 (Homo sapiens) (UniProt P11387); assay: Inhibition of Topo 1 (unknown origin)-mediated relaxation of supercoiled pBR322 plasmid at 25 uM after 30 mins by agarose gel electrophoresis
T1 sequence (whole entry): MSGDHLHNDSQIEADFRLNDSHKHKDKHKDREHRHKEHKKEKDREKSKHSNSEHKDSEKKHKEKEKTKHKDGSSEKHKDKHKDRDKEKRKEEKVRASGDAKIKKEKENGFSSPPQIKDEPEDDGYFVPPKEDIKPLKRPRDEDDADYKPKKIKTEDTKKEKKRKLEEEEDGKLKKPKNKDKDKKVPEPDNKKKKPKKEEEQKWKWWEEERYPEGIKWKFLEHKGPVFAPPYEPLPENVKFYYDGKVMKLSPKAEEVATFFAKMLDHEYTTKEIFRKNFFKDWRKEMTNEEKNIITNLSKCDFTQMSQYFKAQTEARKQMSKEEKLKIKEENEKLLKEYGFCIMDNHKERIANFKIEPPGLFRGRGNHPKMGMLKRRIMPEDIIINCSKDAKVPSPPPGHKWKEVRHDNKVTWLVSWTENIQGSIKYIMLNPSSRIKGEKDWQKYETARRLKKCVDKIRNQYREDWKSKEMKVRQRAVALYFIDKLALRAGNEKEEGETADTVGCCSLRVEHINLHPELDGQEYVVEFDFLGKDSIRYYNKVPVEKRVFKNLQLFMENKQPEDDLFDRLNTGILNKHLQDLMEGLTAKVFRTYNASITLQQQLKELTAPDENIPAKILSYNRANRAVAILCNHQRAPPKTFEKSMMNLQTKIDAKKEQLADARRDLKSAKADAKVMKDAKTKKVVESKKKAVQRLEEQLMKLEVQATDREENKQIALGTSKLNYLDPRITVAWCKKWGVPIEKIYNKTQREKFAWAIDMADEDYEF
Outline: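 Topo I with supercoiled pBR322 and compound, 30 min at 37 °C. Stopped with SDS/bromophenol blue/glycerol dye; run on 1% agarose gel in TAE for 1 h and stained with Gel Red.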

[6] = target: DNA topoisomerase 2-alpha (Homo sapiens) (UniProt P11388); assay: Inhibition of human Topo 2-mediated relaxation of supercoiled pBR322 plasmid at 25 to 50 uM after 30 mins by agarose gel electrophoresis
[7] = target: T2, DNA topoisomerase (Bos taurus) (UniProt A0JN73); assay: Induction of calf thymus Topo 1-pBR322 DNA cleavage complex formation assessed as nicked DNA formation at 0.5 to 10 uM after 30 mins by optical density analysis
T2 sequence (whole entry): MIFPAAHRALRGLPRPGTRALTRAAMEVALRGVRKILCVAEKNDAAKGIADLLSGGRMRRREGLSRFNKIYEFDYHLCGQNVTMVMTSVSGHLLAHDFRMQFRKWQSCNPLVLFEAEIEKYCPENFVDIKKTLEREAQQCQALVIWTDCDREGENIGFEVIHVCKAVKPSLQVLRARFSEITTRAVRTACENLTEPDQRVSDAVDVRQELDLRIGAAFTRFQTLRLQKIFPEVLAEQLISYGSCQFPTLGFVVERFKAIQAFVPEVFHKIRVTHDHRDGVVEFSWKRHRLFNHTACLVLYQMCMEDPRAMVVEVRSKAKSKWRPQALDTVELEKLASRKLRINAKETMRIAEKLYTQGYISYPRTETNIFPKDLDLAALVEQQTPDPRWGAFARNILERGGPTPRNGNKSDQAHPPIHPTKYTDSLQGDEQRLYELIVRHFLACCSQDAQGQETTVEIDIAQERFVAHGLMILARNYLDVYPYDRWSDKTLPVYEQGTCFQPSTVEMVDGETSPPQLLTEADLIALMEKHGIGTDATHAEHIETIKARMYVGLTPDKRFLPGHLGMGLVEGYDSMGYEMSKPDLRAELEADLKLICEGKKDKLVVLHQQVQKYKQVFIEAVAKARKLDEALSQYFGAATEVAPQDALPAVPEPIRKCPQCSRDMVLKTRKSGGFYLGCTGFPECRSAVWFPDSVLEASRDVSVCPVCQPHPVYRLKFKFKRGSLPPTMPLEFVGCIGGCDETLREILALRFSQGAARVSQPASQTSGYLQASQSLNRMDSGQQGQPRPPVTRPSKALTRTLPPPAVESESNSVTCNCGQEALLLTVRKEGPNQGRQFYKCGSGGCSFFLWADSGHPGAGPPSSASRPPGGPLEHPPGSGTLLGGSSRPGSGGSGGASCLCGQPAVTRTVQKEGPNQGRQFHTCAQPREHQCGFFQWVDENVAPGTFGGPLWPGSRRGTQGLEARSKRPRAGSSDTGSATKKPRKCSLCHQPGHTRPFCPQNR
Outline: (§2)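 Calf thymus Topo I (10 units) with 0.1 µg supercoiled pBR322 and compound (0.5–50 µM) in Topo I buffer pH 7.5, 6 min at 37 °C. Complexes trapped with SDS then NaEDTA, proteinase K 30 min at 45 °C, heated 70 °C for 2 min, 1% agarose gel with ethidium bromide. Nicked DNA quantified by optical density.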

[8] = target: T2, DNA topoisomerase (Bos taurus); assay: Induction of calf thymus Topo 1-pBR322 DNA cleavage complex formation assessed as nicked DNA formation at 10 uM after 30 mins by optical density analysis relative to control; outline: as §2
[9] = target: T2, DNA topoisomerase (Bos taurus); assay: Induction of calf thymus Topo 1-pBR322 DNA cleavage complex formation assessed as nicked DNA formation at 25 to 50 uM after 30 mins by optical density analysis relative to control; outline: as §2
[10] = target: T1, DNA topoisomerase 1 (Homo sapiens); assay: Induction of Topo 1-DNA cleavage complex formation in human HL60 cells after 1 hr by ICE assay; type: cell-based; conditions: HL-60
Outline: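 Mid-log phase HL-60 cells exposed to 2, 5 or 10 µM compound (DMSO vehicle 1.0% v/v) for 1 h, then lysed in DNAzol. DNA was ethanol-precipitated, redissolved and quantified. 2 µg DNA in 25 mM NaH2PO4 pH 6.5 was blotted onto nitrocellulose. Covalent Topo I was probed with rabbit anti-human Topo I (1:1000) and HRP secondary (1:3000), read by chemiluminescence.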

[11] = target: DNA topoisomerase 2-alpha (Homo sapiens) (UniProt P11388); assay: Induction of human Topo 2-pBR322 DNA cleavage complex formation assessed as linear DNA formation at 10 to 50 uM by agarose gel electrophoresis
Nucleic Acid [12] = assay: Binding affinity to Escherichia coli pBR322 DNA assessed as DNA intercalation activity compound preincubated at 5 to 100 uM for 10 mins before enzyme addition by DNA unwinding assay in presence of topoisomerase 1; type: nucleic-acid assay
Calf thymus DNA = assay: Binding affinity to calf thymus DNA at 15 uM after 5 mins by UV-vis spectrometry; type: nucleic-acid assay; conditions: Bos taurus
Outline: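 Compound at 15 µM in DPBS pH 7.4 with 1% DMSO, titrated with CT-DNA (0–24 µM, quantified at 260 nm, ε 13,200 M(bp)-1 cm-1). Equilibrated 5 min at room temperature; absorption spectra recorded 400–600 nm; Kapp derived from titration.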

Nucleic Acid [13] = assay: Binding affinity to Escherichia coli pBR322 DNA assessed as DNA intercalation activity compound preincubated for 10 mins before enzyme addition by DNA unwinding assay in presence of topoisomerase 1; type: nucleic-acid assay

DNA topoisomerase 2-alpha (Homo sapiens), sequence (P11388 whole entry, the tested form may be a part): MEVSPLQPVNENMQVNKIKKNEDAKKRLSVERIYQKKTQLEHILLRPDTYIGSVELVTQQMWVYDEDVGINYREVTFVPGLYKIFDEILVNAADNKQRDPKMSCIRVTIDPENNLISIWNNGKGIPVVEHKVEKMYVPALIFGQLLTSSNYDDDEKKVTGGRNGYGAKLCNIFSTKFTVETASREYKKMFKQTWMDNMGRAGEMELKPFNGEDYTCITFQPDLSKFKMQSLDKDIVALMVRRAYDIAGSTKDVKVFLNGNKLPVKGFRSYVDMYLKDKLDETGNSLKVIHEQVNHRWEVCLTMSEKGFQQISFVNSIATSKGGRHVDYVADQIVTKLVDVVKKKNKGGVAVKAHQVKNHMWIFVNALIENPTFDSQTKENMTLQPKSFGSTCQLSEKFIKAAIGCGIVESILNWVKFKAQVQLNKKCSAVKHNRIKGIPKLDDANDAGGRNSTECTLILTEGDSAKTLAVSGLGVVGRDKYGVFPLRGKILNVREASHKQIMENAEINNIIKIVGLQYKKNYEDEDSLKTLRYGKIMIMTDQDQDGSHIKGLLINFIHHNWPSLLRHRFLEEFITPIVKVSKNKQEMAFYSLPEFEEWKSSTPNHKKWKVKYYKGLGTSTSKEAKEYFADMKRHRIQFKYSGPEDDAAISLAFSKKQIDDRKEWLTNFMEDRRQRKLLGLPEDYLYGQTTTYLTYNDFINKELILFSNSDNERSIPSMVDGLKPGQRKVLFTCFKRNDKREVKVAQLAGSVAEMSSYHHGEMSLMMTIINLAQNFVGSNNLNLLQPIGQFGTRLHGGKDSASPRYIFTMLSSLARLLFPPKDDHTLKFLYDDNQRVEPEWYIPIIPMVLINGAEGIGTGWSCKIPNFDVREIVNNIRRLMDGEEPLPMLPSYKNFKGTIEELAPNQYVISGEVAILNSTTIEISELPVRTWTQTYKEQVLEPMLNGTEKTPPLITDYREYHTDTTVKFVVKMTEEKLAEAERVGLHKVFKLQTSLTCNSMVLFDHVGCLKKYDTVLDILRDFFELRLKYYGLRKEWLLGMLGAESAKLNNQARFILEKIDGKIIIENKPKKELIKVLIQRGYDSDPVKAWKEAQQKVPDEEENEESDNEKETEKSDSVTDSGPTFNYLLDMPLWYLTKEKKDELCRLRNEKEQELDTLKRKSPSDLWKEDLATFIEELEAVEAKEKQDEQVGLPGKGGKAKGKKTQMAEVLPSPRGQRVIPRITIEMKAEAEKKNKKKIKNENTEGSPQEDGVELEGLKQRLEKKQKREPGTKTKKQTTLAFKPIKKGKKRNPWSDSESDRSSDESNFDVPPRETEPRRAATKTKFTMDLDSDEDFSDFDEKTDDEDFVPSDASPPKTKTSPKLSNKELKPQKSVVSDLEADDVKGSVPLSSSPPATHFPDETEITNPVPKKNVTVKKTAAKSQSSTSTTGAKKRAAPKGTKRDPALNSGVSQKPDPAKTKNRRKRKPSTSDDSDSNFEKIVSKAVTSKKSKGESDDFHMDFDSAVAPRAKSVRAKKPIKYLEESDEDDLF

| Structure (SMILES) | Topo 2 inhibition (active/not active) [1] | pIC50 [2] | pIC50 (K562) | pIC50 (HeLa) | pIC50 (A549) | inhibition [3] [%] | inhibition [4] | Topo I relaxation inhibition (active/not active) [5] | Topo 2 inhibition (active/not active) [6] | Activity [7] | fold change (FC) [8] | Activity [9] | Activity [10] | Activity [11] | Activity (Nucleic Acid [12]) | Kapp (Calf thymus DNA) [×10⁵ /M] | Activity (Nucleic Acid [13]) |
| --- | --- | --- | --- | --- | --- | --- | --- | --- | --- | --- | --- | --- | --- | --- | --- | --- | --- |
| COc1ccc2c3nc4ccc(OC)cc4n(CCCN(C)C)c-3cc(=O)c2c1 | Active | 7.05 | 5.06 | 4.74 | 4.58 | 78 | Dose-dependent effect |  |  |  |  |  |  |  |  |  |  |
| CN(C)CCCCn1c2cc(=O)c3ccccc3c-2nc2ccccc21 |  | 6.42 | 5.33 | 4.67 | 4.79 |  |  | Active | Active | Dose-dependent effect | 2.5 | Active | Dose-dependent effect | inactive | Active | 4.83 |  |
| CC[n+]1c(-c2ccccc2)c2cc(N)ccc2c2ccc(N)cc21 |  |  |  |  |  |  |  |  |  |  |  |  |  |  |  |  | Dose-dependent effect |
